The record followed here is ChEMBL document CHEMBL1129325, “Ureido-based peptidomimetic inhibitor of herpes simplex virus ribonucleotide reductase: an investigation of inhibitor bioactive conformation” (J Med Chem, 1996).

Molecules are shown by their SMILES. Numbered stars: 1 amine (or outer) side, 2 acyl side, 3 side chain; on linkers, the order of the positions; unused ones are H or OH. Square brackets hold non-standard residues; d marks the D form. Peptide text beside a SMILES is read from it. * marks the point of attachment. Hydrocinnamoyl = O=C(CCc1ccccc1)*; Butanoyl(2-Et) = CCC(CC)C(=O)*; Tle = CC(C)(C)[C@H](N)C(=O)O; Pip = O=C(O)[C@@H]1CCCCN1; NH(3-pentyl) = CCC(CC)N*; Pyrrolidide = C1CCN(*)C1; CO = O=C([*:1])[*:2]; X2 = CCC(CC)CC(=O)*; X3 = CCC(CC)OC(=O)*; X1 = CCCC(CCC)N*; NHiPr = CC(C)N*

The IC50 is the concentration at which inhibition is half-maximal. Higher therefore signals weaker potency in that assay.

This assay concerns the target T1, Ribonucleoside-diphosphate reductase large subunit (Herpes simplex virus (type 1 / strain 17), UniProt P08543).
T1 sequence (P08543 whole entry): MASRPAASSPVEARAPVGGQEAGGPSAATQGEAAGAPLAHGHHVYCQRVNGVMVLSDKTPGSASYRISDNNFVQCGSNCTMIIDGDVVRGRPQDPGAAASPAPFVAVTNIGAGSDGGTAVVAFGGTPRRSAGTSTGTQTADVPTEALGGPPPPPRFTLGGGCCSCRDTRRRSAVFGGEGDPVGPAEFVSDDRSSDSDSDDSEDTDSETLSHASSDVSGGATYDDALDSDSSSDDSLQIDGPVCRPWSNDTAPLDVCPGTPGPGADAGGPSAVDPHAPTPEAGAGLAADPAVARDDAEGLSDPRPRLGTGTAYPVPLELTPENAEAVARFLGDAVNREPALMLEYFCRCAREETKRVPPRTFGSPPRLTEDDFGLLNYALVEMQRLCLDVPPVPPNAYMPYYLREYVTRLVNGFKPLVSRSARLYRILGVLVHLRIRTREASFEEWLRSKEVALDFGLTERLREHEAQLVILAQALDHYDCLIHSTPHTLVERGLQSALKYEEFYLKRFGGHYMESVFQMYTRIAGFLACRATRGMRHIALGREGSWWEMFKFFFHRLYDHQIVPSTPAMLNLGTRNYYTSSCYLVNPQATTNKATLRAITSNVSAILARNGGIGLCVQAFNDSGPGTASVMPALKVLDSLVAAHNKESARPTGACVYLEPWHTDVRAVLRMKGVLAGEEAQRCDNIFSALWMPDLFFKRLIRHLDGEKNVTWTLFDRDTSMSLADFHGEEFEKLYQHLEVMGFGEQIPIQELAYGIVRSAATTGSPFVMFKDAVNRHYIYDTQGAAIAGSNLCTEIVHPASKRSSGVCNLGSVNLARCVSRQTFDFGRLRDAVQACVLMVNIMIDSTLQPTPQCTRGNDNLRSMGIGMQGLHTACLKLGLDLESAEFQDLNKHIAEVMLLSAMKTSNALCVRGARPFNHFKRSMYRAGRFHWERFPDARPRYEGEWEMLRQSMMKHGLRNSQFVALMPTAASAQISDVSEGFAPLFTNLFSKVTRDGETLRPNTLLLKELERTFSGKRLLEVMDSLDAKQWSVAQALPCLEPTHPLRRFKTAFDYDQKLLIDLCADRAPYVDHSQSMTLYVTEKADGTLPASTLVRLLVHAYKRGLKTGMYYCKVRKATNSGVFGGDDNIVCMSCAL
As to the kind of experiment: Inhibitory activity against Herpes simplex virus (HSV) ribonucleotide reductase (RR). The method, boiled down:
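Radioligand binding assay for HSV ribonucleotide reductase subunit association, run per a previously published protocol. IC50 taken as the mean of at least four separate determinations, with standard deviation reported.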
On to `CCC(CC)NC(=O)N[C@H](C(=O)N1CCC[C@H]1C(=O)N[C@@H](CC(=O)O)C(=O)N[C@@H](CC(C)C)C(=O)O)C(C)(C)C` ({NH(3-pentyl)-CO}-[Tle]PDL-OH), for which the midpoint of inhibition, the IC50, lay at 100000 nM.

In turn, `CCC(CC)NC(=O)NC1CCN([C@@H](CC(=O)N2CCCC2)C(=O)N[C@@H](CC(=O)O)C(=O)N[C@@H](CC(C)C)C(=O)O)C1=O` (stereo partly drawn) registered an IC50 of 800 nM. This IC50 lies about 120-fold lower than the previous one. In the case of `CNC(=O)N[C@H](C(=O)N[C@@H](CC(=O)N1CCCC1)C(=O)N[C@@H](CC(=O)O)C(=O)N[C@@H](CC(C)C)C(=O)O)C(C)C` ({NHMe-CO}-VD(Pyrrolidide)DL-OH), the IC50 amounted to 42000 nM. Against the preceding compound, the IC50 is about 52-fold higher. For `CC(C)C[C@H](NC(=O)[C@H](CC(=O)O)NC(=O)[C@H](CC(=O)N1CCCC1)NC(=O)[C@@H](NC(=O)[C@@H](NC(=O)CCc1ccccc1)C(C)C)C(C)C)C(=O)O` (Hydrocinnamoyl-VVD(Pyrrolidide)DL-OH), half-maximal inhibition (IC50) was put at 24 nM. Compound `CCC(CC)NC(=O)N[C@H](C(=O)N[C@@H](CC(=O)N1CCCC1)C(=O)N[C@@H](CC(=O)O)C(=O)N[C@@H](CC(C)C)C(=O)O)C(C)C` ({NH(3-pentyl)-CO}-VD(Pyrrolidide)DL-OH) yielded an IC50 of 15 nM. `CCC(CC)NC(=O)N[C@H](C(=O)N1CCCC[C@H]1C(=O)N[C@@H](CC(=O)O)C(=O)N[C@@H](CC(C)C)C(=O)O)C(C)(C)C` ({NH(3-pentyl)-CO}-[Tle][Pip]DL-OH) showed an IC50 of 750000 nM.

For `CCC(CC)NC(=O)N[C@H](C(=O)N[C@@H](CC(=O)NC)C(=O)N[C@@H](CC(=O)O)C(=O)N[C@@H](CC(C)C)C(=O)O)C(C)(C)C` ({NH(3-pentyl)-CO}-[Tle]D(NHMe)DL-OH), the IC50 worked out at 35 nM. Then `CCC(CC)NC(=O)N[C@H](C(=O)N[C@@H](C)C(=O)N[C@@H](CC(=O)O)C(=O)N[C@@H](CC(C)C)C(=O)O)C(C)(C)C` ({NH(3-pentyl)-CO}-[Tle]ADL-OH), with 110000 nM. For `CCC(CC)NC(=O)N[C@H](C(=O)N1CCCC(C(=O)N2CCCC2)C1C(=O)N[C@@H](CC(=O)O)C(=O)N[C@@H](CC(C)C)C(=O)O)C(C)(C)C` (stereo in doubt; 16) the value was 32 nM; for `CCC(CC)C(=O)N[C@H](C(=O)N[C@@H](CC(=O)N1CCCC1)C(=O)N[C@@H](CC(=O)O)C(=O)N[C@@H](CC(C)C)C(=O)O)C(C)C` ({Butanoyl(2-Et)}-VD(Pyrrolidide)DL-OH), 860 nM; for `CCC(CC)NC(=O)C[C@H](C(=O)N[C@@H](CC(=O)N1CCCC1)C(=O)N[C@@H](CC(=O)O)C(=O)N[C@@H](CC(C)C)C(=O)O)C(C)(C)C`, 5 nM. On to `CCCC(CCC)NC(=O)N[C@H](C(=O)N[C@@H](CC(=O)N1CCCC1)C(=O)N[C@@H](CC(=O)O)C(=O)N[C@@H](CC(C)C)C(=O)O)C(C)C` ({X1-CO}-VD(Pyrrolidide)DL-OH), for which half-maximal inhibition (IC50) was put at 7 nM. `CCC(CC)CC(=O)N[C@H](C(=O)N[C@@H](CC(=O)N1CCCC1)C(=O)N[C@@H](CC(=O)O)C(=O)N[C@@H](CC(C)C)C(=O)O)C(C)(C)C` (X2-[Tle]D(Pyrrolidide)DL-OH) yielded an IC50 of 140 nM. Then `CCC(CC)NC(=O)NCC(=O)N[C@@H](CC(=O)N1CCCC1)C(=O)N[C@@H](CC(=O)O)C(=O)N[C@@H](CC(C)C)C(=O)O` ({NH(3-pentyl)-CO}-GD(Pyrrolidide)DL-OH), with 670 nM.

Turning to `CCC(CC)NC(=O)N[C@@H](C)C(=O)N[C@@H](CC(=O)N1CCCC1)C(=O)N[C@@H](CC(=O)O)C(=O)N[C@@H](CC(C)C)C(=O)O` ({NH(3-pentyl)-CO}-AD(Pyrrolidide)DL-OH), the concentration for half-maximal inhibition (IC50) was 41000 nM. This IC50 is about 61-fold higher than that of the compound before. For `CCC(CC)NC(=O)N[C@H](C(=O)N[C@@H](CC(=O)N1CCCC1)C(=O)N[C@@H](CC(=O)O)C(=O)N[C@@H](CC(C)C)C(=O)O)C(C)(C)C` ({NH(3-pentyl)-CO}-[Tle]D(Pyrrolidide)DL-OH) the value was 3 nM. Then `CC(=O)N[C@H](C(=O)N[C@H](C(=O)N[C@@H](CC(=O)N1CCCC1)C(=O)N[C@@H](CC(=O)O)C(=O)N[C@@H](CC(C)C)C(=O)O)C(C)C)C(C)C` (Ac-VVD(Pyrrolidide)DL-OH), with 880 nM. For `CCC(CC)OC(=O)N[C@H](C(=O)N[C@@H](CC(=O)N1CCCC1)C(=O)N[C@@H](CC(=O)O)C(=O)N[C@@H](CC(C)C)C(=O)O)C(C)(C)C` (X3-[Tle]D(Pyrrolidide)DL-OH) the value was 635 nM; for `CCC(CC)NC(=O)NC1CCCN([C@@H](CC(=O)N2CCCC2)C(=O)N[C@@H](CC(=O)O)C(=O)N[C@@H](CC(C)C)C(=O)O)C1=O` (stereo partly drawn), 240 nM. For the compound `CC(C)C[C@H](NC(=O)[C@H](CC(=O)O)NC(=O)[C@H](CC(=O)N1CCCC1)NC(=O)[C@@H](NC(=O)NC(C)C)C(C)C)C(=O)O` ({NHiPr-CO}-VD(Pyrrolidide)DL-OH), the IC50 is 435 nM. `CCC(CC)NC(=O)N[C@H](C(=O)N1CCC(C(=O)N2CCCC2)[C@H]1C(=O)N[C@@H](CC(=O)O)C(=O)N[C@@H](CC(C)C)C(=O)O)C(C)(C)C` (stereo partly drawn) displayed an IC50 of 108 nM.

On to `CCC(CC)NC(=O)N[C@H](C(=O)N1CCCC(C(=O)NC)C1C(=O)N[C@@H](CC(=O)O)C(=O)N[C@@H](CC(C)C)C(=O)O)C(C)(C)C` (stereo partly drawn), for which the midpoint of inhibition, the IC50, lay at 10 nM. For `CCC(CC)NC(=O)N[C@H](C(=O)N1CCCC(C(=O)N2CCCC2)C1C(=O)N[C@@H](CC(=O)O)C(=O)N[C@@H](CC(C)C)C(=O)O)C(C)(C)C` (stereo in doubt; 17) the value was 3000 nM.
